The conditions of data set [1]: named as a side effect restricting use; cited from earlier work.
For data set [2] the following is noted: named as a side effect restricting use; cited from earlier work. The source holds these as a separate data set.
Data set [3] concerns sEH. To be noted: derived from the leaves of Capsicum chinense; cited from earlier work.
Data set [4] concerns the target T1, sEH (Homo sapiens, UniProt P34913).
T1 sequence (P34913 1-555): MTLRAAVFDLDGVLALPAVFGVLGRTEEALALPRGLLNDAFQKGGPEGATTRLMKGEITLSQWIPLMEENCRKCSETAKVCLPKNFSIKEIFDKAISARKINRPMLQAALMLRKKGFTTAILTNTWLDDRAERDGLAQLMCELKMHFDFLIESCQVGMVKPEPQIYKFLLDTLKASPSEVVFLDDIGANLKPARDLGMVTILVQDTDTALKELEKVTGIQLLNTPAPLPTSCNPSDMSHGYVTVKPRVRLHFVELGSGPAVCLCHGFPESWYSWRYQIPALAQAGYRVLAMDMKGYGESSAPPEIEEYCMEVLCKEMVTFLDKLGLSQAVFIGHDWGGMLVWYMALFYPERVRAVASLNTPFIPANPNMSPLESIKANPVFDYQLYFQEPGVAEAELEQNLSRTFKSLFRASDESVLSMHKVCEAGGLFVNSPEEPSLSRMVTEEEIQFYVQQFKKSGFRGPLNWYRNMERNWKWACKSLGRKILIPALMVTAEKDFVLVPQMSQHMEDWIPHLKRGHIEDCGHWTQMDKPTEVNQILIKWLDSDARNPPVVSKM
Put plainly: biochemical.

Data set [5] has as its target T1, sEH. Put plainly: Enzyme kinetics analysis. In kind it is biochemical. An outline of the steps:
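Recombinant human sEH (250 ng/mL) in 25 mM Tris–HCl, pH 7.0, with 0.1 mg/mL BSA, mixed with inhibitor in methanol, then PHOME substrate added at several concentrations. Product fluorescence was read at ex 330/em 465 nm. Initial velocities at each fixed inhibitor concentration were plotted double-reciprocally (Lineweaver–Burk) to assign inhibition mode and derive Ki. Triplicates in three independent experiments, mean ± SEM.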

Data set [6] concerns LPS-treated BV2 microglial cells. To be noted: 15 μmol; cited from earlier work.

As to `O=C(O)CCCCCCCCCCCNC(=O)NC12CC3CC(CC(C3)C1)C2` [AUDA, 12-(3-adamantane-1-yl-ureido)-dodecanoic acid], the metabolic stability entry in data set [1] was “metabolic instability”. Moreover, the water solubility entry in data set [2] was “limited water solubility”. On to `O=C(/C=C/c1ccc(O)cc1)NCCc1ccc(O)cc1` [N-trans-Coumaroyltyramine], for which, in the data set on sEH [3], the “mode of inhibition against sEH” value is listed as “competitive inhibition”. At sEH [4], `COc1cc([C@@H]2Oc3c(OC)cc(/C=C/C(=O)NCCc4ccc(O)cc4)cc3[C@H]2C(=O)NCCc2ccc(O)cc2)ccc1O` [Compound 5, grossamide] yielded an IC50 of 3300 ± 300 nM. The compound also registered a Ki on sEH [5] of 1500 nM. Moreover, on sEH [5] (Lineweaver-Burk plots), the Inhibition type result is listed as “Competitive”. As to `O=C(C=Cc1cc(O)c2c(c1)C(C(=O)NCCc1ccc(O)cc1)C(c1ccc(O)c(O)c1)O2)NCCc1ccc(O)cc1` (stereo not shown) [3,3′-demethyl-grossamide], the “anti-neuroinflammatory activities via TNF-α suppression” value in data set [6] was “exerted anti-neuroinflammatory activities”.

With coumaroyl-amino butanol glucopyranoside, in data set [6], the “anti-neuroinflammatory activities via TNF-α suppression” value is “exerted anti-neuroinflammatory activities”. For the compound `COc1cc(/C=C/C(=O)NCCc2ccc(O)cc2)ccc1O` [N-trans-feruloyltyramine], the “mode of inhibition against sEH” value in the data set on sEH [3] is “competitive inhibition”.

On to `COc1cc(/C=C(C(=O)NCCc2ccc(O)cc2)\C(=C/c2ccc(O)c(OC)c2)C(=O)NCCc2ccc(O)cc2)ccc1O` [cannabisin G], for which the “anti-neuroinflammatory activities via TNF-α suppression” value in data set [6] is listed as “exerted anti-neuroinflammatory activities”.

As usually defined, the IC50 is the concentration that inhibits the measured activity by half. A higher IC50 goes with a need for much substance. The Ki is the equilibrium dissociation constant of an inhibitor or competing ligand from its target. The low end stands for a stronger hold on the target, the high end for a looser hold on the target.

The record behind these values is publication PMC10559049 (Heliyon, 2023).
